Measurements pooled from the literature.
Each line is one published result; the experiments were not run side by side.
EGFR: Epidermal growth factor receptor (EGFR, Homo sapiens, UniProt P00533)
Palmitoyl-protein thioesterase 1: Palmitoyl-protein thioesterase 1 (Homo sapiens, UniProt P50897)
Transmembrane protease serine 6: Transmembrane protease serine 6 (Homo sapiens, UniProt Q8IU80)
PRKCD: Protein kinase C delta type (PRKCD, Homo sapiens, UniProt Q05655)

Structure (SMILES)	target	assay	conditions	endpoint	result
Cc1ncc(CNCc2ccco2)c2cc(-c3cc(=O)oc4cc5c(cc34)CCC5)oc12	EGFR	enzyme activity, inhibitor, ADP detection	1 µM	inhibition	0 to 40%
COc1cnc(NS(=O)(=O)c2ccc(N)cc2)nc1	Palmitoyl-protein thioesterase 1	enzyme activity, inhibitor	125 µM	inhibition	13.6%
N=C(N)NCCC[C@H](NC(=O)[C@H](Cc1ccc2ccccc2c1)NC(=O)[C@H](Cc1cscn1)NC(=O)CCc1ccccc1)C(=O)c1nc2ccccc2s1	Transmembrane protease serine 6	enzyme activity, inhibitor	0.1 µM	remaining activity	8%
NC(=O)N[C@@H](CCC(=O)O)C(=O)O	Palmitoyl-protein thioesterase 1	enzyme activity, inhibitor	125 µM	inhibition	40.4%
C=CC(=O)N1CCC(COCC(=O)N2CCN(c3nc(-c4cnc(N)nc4C(F)F)nc(N4CCOC[C@@H]4C)n3)CC2)CC1	Serine/threonine-protein kinase B-raf (BRAF, Homo sapiens, UniProt P15056, V600E)	binding, competition with immobilised ligand	1 µM	remaining binding	81%
CNc1ncc2c(/C=C/C(=O)N3CCC(OC)CC3)nn(Cc3cccc(C(F)(F)F)c3)c2n1	PRKCD	enzyme activity, inhibitor, radiometric	1 µM	remaining activity	99%
C[C@@H]1O[C@@H](OC[C@H]2O[C@@H](Oc3c(-c4ccc(O)c(O)c4)oc4cc(O)cc(O)c4c3=O)[C@H](O)[C@@H](O)[C@@H]2O)[C@H](O)[C@H](O)[C@H]1O	Palmitoyl-protein thioesterase 1	enzyme activity, inhibitor	125 µM	inhibition	61.8%
N=C(N)NCCC[C@H](NC(=O)[C@H](Cc1cccc(I)c1)NC(=O)[C@H](Cc1cscn1)NC(=O)CCc1ccccc1)C(=O)c1nc2ccccc2s1	Transmembrane protease serine 6	enzyme activity, inhibitor	0.1 µM	remaining activity	92%
Nc1ccc(C(=O)NCC(=O)O)cc1	Palmitoyl-protein thioesterase 1	enzyme activity, inhibitor	125 µM	inhibition	10.1%
N=C(N)NCCC[C@H](NC(=O)[C@@H](NC(=O)[C@H](Cc1cscn1)NC(=O)CCc1ccccc1)c1ccccc1)C(=O)c1nc2ccccc2s1	Transmembrane protease serine 6	enzyme activity, inhibitor	0.1 µM	remaining activity	6%
COc1cc(-c2cncc3c2CN(C)Cc2cc(N4CCNCC4)ccc2-3)cc(OC)c1OC	PRKCD	enzyme activity, inhibitor	1 µM	remaining activity	104%
O=C1C=C2CC3(O)COc4cc(O)ccc4C3=C2C=C1O (stereo not shown)	Palmitoyl-protein thioesterase 1	enzyme activity, inhibitor	625 µM	inhibition	29.3%
N=C(N)NCCC[C@H](NC(=O)[C@@H](NC(=O)[C@H](Cc1cscn1)NC(=O)CCc1ccccc1)C(c1ccccc1)c1ccccc1)C(=O)c1nc2ccccc2s1	Transmembrane protease serine 6	enzyme activity, inhibitor	0.1 µM	remaining activity	65%
c1coc(CNc2ncnc3[nH]cnc23)c1	Palmitoyl-protein thioesterase 1	enzyme activity, inhibitor	125 µM	inhibition	8.93%
Cc1ccc2c(-c3cc4c(CNCc5ccco5)cnc(C)c4o3)cc(=O)oc2c1C	EGFR	enzyme activity, inhibitor, ADP detection	1 µM	inhibition	0 to 40%
N=C(N)NCCC[C@H](NC(=O)[C@@H]1CCCN1C(=O)[C@H](Cc1cscn1)NC(=O)CCc1ccccc1)C(=O)c1nc2ccccc2s1	Transmembrane protease serine 6	enzyme activity, inhibitor	0.1 µM	remaining activity	60%
O=C(CCn1c(=O)ccc2ccccc21)N1CCOCC1	EGFR	enzyme activity, inhibitor	10 µM	inhibition	86.8%
O=C(O)CCCc1c[nH]c2ccccc12	Palmitoyl-protein thioesterase 1	enzyme activity, inhibitor	125 µM	inhibition	14%
N=C(N)NCCC[C@H](NC(=O)[C@H](Cc1ccc(I)cc1)NC(=O)[C@H](Cc1cscn1)NC(=O)CCc1ccccc1)C(=O)c1nc2ccccc2s1	Transmembrane protease serine 6	enzyme activity, inhibitor	0.1 µM	remaining activity	90%
Cc1ccc2c(-c3cc4c(CNCc5cccnc5)cnc(C)c4o3)cc(=O)oc2c1C	EGFR	enzyme activity, inhibitor, ADP detection	1 µM	inhibition	90 to 100%
N=C(N)NCCC[C@H](NC(=O)[C@H](Cc1ccncc1)NC(=O)[C@H](Cc1cscn1)NC(=O)CCc1ccccc1)C(=O)c1nc2ccccc2s1	Transmembrane protease serine 6	enzyme activity, inhibitor	0.1 µM	remaining activity	68%
C=C1C(=O)O[C@H]2[C@H]1CC/C(C)=C/CC[C@@]1(C)O[C@@H]21	Palmitoyl-protein thioesterase 1	enzyme activity, inhibitor	125 µM	inhibition	-5.16%
Cc1ccc2c(-c3cc4c(CN5CCN(Cc6ccccn6)CC5)cnc(C)c4o3)cc(=O)oc2c1	EGFR	enzyme activity, inhibitor, ADP detection	1 µM	inhibition	60 to 80%
CC[C@H](NC(=O)[C@H](Cc1cscn1)NC(=O)CCc1ccccc1)C(=O)N[C@@H](CCCNC(=N)N)C(=O)c1nc2ccccc2s1	Transmembrane protease serine 6	enzyme activity, inhibitor	0.1 µM	remaining activity	20 to 50%
Cc1cc([C@@H](C)Nc2ccccc2C(=O)O)c2nc(N3CCC(F)(F)CC3)c(C#N)c(=O)n2c1	SRSF protein kinase 3 (SRPK3, Homo sapiens, UniProt Q9UPE1)	binding, competition with immobilised ligand	1 µM	remaining binding	77%
